Hits are enriched below; roughly 2.1% of the tested compounds scored in any of these assays.
SUMO1 PPI mod: modulators of SUMO1 protein-protein interactions, primary screen, biochemical, uHTS; Small ubiquitin-related modifier 1 (Homo sapiens), P63165; inhibition, % at 20 µM; SUMO1 binding to a labelled peptide, TR-FRET, 1 h; hit rate 0.33% among 360,000; in the data active = inhibition above about 37%
DNMT1 inh: human DNMT1 methyltransferase inhibitors, primary screen, biochemical, molecular beacon, fluorescence, HinP1I cleavage, uHTS; DNA (cytosine-5)-methyltransferase 1 (Homo sapiens), P26358; inhibition (reported as % activation of signal), % at 10 µM; hit rate 0.83% among 360,000; AID 588458, 2011; in the data active = inhibition above about 50%
GRK2 inh: compounds blocking aptamer binding on GRK2 – biochemical, human GRK2, bead flow cytometry, HTS, primary screen. hit rate 0.59% among 330,000. inhibition of aptamer binding, % at 10 µM. FAM-aptamer displacement from GRK2;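 active = inhibition of aptamer binding above 40%, roughly 3 SD of noise, on plates passing a quality check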;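 also: median bead fluorescence of bound FAM aptamer so fluorescent compounds give negative values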
Scp-1 inhibitor: Scp-1 phosphatase inhibitors, primary screen, biochemical, colorimetric, uHTS; Carboxy-terminal domain RNA polymerase II polypeptide A small phosphatase 1 (Homo …; Recombinant Scp1, phosphopeptide, malachite green phosphate absorbance; hit rate 0.88% among 340,000; inhibition, % at 20 µM;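 active = inhibition above about 50% at 20 µM, limit read from the data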
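Material: truncated SCP-1 phosphatase (76-261aa) / Buffer or medium: 50 mM Tris acetate pH 5.5, 0.005% Tween-20, 10 mM MgCl2 / Compound dosing: one concentration, 20 µM, with 1.0% DMSO / Incubation: 45 min room-temperature reaction, 5 min colour, 30 min stabiliser / Detection: colorimetric free-phosphate detection, absorbance 630 nm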
STEP inh: STEP phosphatase inhibitors, primary screen, biochemical, fluorescence intensity, uHTS. recombinant STEP, OMFP fluorogenic substrate. inhibition, % at 20 µM. Tyrosine-protein phosphatase non-receptor type 5 (Homo sapiens), P54829. hit rate 0.25% among 360,000;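 active = inhibition at 20 µM, scaled per plate between control wells, above about 37%, limit read from the data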
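System: isolated STEP enzyme; schedule: 20 min enzyme reaction at room temperature, protected from light; medium: Bis-Tris buffer pH 6.0, 2.5 mM DTT, 0.005% Tween 20; signal: fluorescence, 480/540 nm; dosing: single compound dose of 20 µM, 1% DMSO final; also added: OMFP substrate, 25 µM final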
LMPTP block: LMPTP phosphatase inhibitors, primary screen, biochemical, fluorescence intensity, uHTS; recombinant LMPTP-A, OMFP fluorogenic substrate; hit rate 0.22% among 360,000; inhibition, % at 20 µM; AID 651560, 2012; Low molecular weight phosphotyrosine protein phosphatase (Homo sapiens), P24666;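 active = compounds that cut the enzyme signal by at least half of the control window in the single-dose screen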
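Material: LMPTP-A; amount: 0.625 nM enzyme; doses: single 20 µM dose; times: reaction 50 min, room temperature, dark; technique: fluorescence intensity of OMFP turnover product; benchmarks: no-enzyme and uninhibited controls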
DNMT1 interf DR: spectral interference with molecular beacon fluorescence, dose response, artefact control for DNMT1 inhibitor project, biochemical, fluorescent molecular beacon; 200 tested, under 10 active; AID 602382, 2012; shares compounds with DNMT1 inh; spectral interference counter-screen; IC50, µM; call rule not given here
DNMT1 confirm: DNMT1 methyltransferase inhibitor retest, confirmation, biochemical, molecular beacon, fluorescence, single concentration. shares compounds with DNMT1 inh. DNMT1 molecular beacon HinP1I cleavage. inhibition, % at 10 µM. hit rate 8% among 2,300. AID 602385, 2012;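 active = average inhibition of at least 30% in the single-concentration confirmation test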
Beacon interf: counter-screen for DNMT1 inhibitors: spectral interference. DNMT1 molecular beacon spectral interference counterscreen, fluorescence 485/520. hit rate 1% among 2,300. activation (fluorescence interference), % at 10 µM. shares compounds with DNMT1 inh;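 active = activation of at least 30% at 10 µM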;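 also: DNMT1 catalytic domain with a HinP1I cleavage step and a FAM/dabcyl DNA beacon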
A number is an active result; 0 = inactive; - = not tested or not shown.

SMILES	SUMO1 PPI mod	DNMT1 inh	GRK2 inh	Scp-1 inhibitor	STEP inh	LMPTP block	DNMT1 confirm	Beacon interf	others
CC1=NN(c2ccc(C)c(C)c2)C(=O)/C1=C\C=C\c1ccc([N+](=O)[O-])o1	0	91	0	65	0	0	0	0
O=C(O)CCCn1c(O)c(C=C2N=c3ccccc3=N2)sc1=S	0	0	0	0	0	0	-	-
Cc1cn(CC(=O)NCc2nc3ccccc3[nH]2)c(=O)[nH]c1=O	0	-	-	-	-	0	-	-
CC(C)(C)OC(=O)N1CCC[C@@H]1C(=O)NCc1ccccc1Cl	0	-	-	-	-	0	-	-
COc1cccc(N2CC34C=CC(O3)C(C(=O)O)C4C2=O)c1 (stereo not given)	0	53	0	0	0	0	0	0
CC(C)(C)OC(=O)NCCCCCNC(=O)c1ncn2c1c(=O)[nH]c1ccccc12	0	0	-	-	0	0	-	-
COc1ccc(NC(=O)CSc2nnc3n2CCCCC3)cc1S(=O)(=O)N(C)C	0	0	-	-	0	0	-	-
Cc1cc(=O)c(C(=O)Nc2cccc(N3CCCC3=O)c2)nn1-c1ccccc1F	0	85	0	0	0	0	0	0
COCCN1C(=O)CN(S(C)(=O)=O)CC1(C)C(=O)Nc1ccc2c(c1)OCCO2 (stereo not given)	0	-	-	-	-	0	-	-
Cc1cc2cc(CNS(=O)(=O)c3ccc4ccccc4c3)ccc2n1C	0	53.6	0	0	0	0	0	0
COc1cc(CCC(=O)NCc2ccc(S(N)(=O)=O)cc2)cc(OC)c1OC	0	0	0	0	0	0	-	-
CCCC(=O)N1CCC1(C)C(=O)Nc1cccc(F)c1 (stereo not given)	0	0	-	-	0	0	-	-
CSc1ccc(CN2CCC2(C)C(=O)NCc2cccc(C(F)(F)F)c2)cc1 (stereo not given)	0	0	-	-	0	0	-	-
O=C(Nc1cccc(Cl)c1)c1ccc2sc([C@H]3C[C@H](O)[C@@H](CO)O3)nc2c1	0	0	-	-	0	0	-	-
CC(=O)NN1C(=O)/C(=C\c2ccc(Br)o2)SC1=S	0	81	0	0	0	0	0	0
COc1ccc(C(O)c2nc(-c3ccc(F)c(Cl)c3)cs2)cc1 (stereo not given)	0	0	-	-	0	0	-	-
CC(=O)Nc1ccc(N2C(=O)c3cccc4c(O)ccc(c34)C2=O)cc1	0	51	0	0	0	0	106	99
COc1cc(CCc2ccccc2)c(C(=O)O)c(O)c1C/C=C(/C)CCC=C(C)C	77.2	61.1	0	0	0	0	84.5	0	DNMT1 interf DR=0
CC1(c2nnnn2Cc2ccccc2)CCC(=O)N1CCOc1ccccc1 (stereo not given)	0	-	-	-	-	0	-	-
N#C/C(=C\c1ccc(-c2ccc([N+](=O)[O-])cc2)o1)C(=O)Nc1nc(-c2cccs2)cs1	0	95	0	0	0	0	0	0
Cc1ccc(/C=c2\sc3nc(-c4ccco4)nn3c2=O)o1	44.2	104.9	0	81.3	71.6	60.8	0	0
CN(Cc1ccccc1)C(=O)COC(=O)c1cc([N+](=O)[O-])ccc1N1CCOCC1	0	111	0	0	0	0	0	0
O=C(O)/C=C/c1ccc([N+](=O)[O-])o1	0	75	0	58	0	0	0	0
COc1ccc(S(=O)(=O)N(CC(=O)Nc2ccc3c(c2)OCO3)c2ccccc2OC)cc1	0	0	0	0	0	0	-	-
Cn1cc(/C=C/c2cc[n+](C)cc2)c2cc(Cl)ccc21	0	0	0	0	0	0	-	-
SMILES	SUMO1 PPI mod	DNMT1 inh	GRK2 inh	Scp-1 inhibitor	STEP inh	LMPTP block	DNMT1 confirm	Beacon interf	others
CC(=O)c1ccc(NC(=S)N2CCN(CCN3C(=O)c4cccc5cccc(c45)C3=O)CC2)cc1	0	55.5	0	0	0	0	0	0
CO[C@H](C(=O)N(C)C[C@@H]1OCc2ccccc2-c2c(n(C)c3ccccc23)C(=O)N([C@H](C)CO)C[C@@H]1C)c1ccccc1	0	0	-	-	0	0	-	-
Nc1ncnc2c1ncn2C1CCCC(CO)O1 (stereo not given)	0	80	-	0	0	0	0	0
O=S(=O)(Cc1noc(-c2ccc(Cl)cc2)n1)Cc1ccco1	0	83	0	0	0	0	0	0
O=C(N/N=C/c1ccc(Br)cc1)c1ccc(NC(=O)c2ccccc2)cc1	0	74	-	0	0	0	0	0
Cc1ccccc1C(=O)Nc1ccc2c(C#N)c3nc4ccccc4nc3n2c1	0	66	0	94	0	0	0	0
O=C(O)C[C@H]1c2cc(C(F)(F)F)ccc2S(=O)(=O)N1C1CCCC1	0	0	0	0	0	0	-	-
C[C@H](CO)N1C[C@H](C)[C@H](CN(C)S(C)(=O)=O)OCc2cnnn2CCCC1=O	0	0	-	-	0	0	-	-
COc1ccc(/C=c2\sc3nc(-c4ccccc4OC)nn3c2=O)c(OC)c1	0	71	0	0	0	0	0	0
O=C(Cc1cccs1)Nc1ccc(S(=O)(=O)Nc2ncccn2)cc1	0	68	0	0	0	0	0	0
OC(CN1CCOCC1)c1ccc(F)cc1 (stereo not given)	0	77	0	0	0	0	0	0
Oc1[nH]c2ccccc2c1N=Nc1c(F)c(F)c(Cl)c(F)c1F	0	0	0	0	0	0	-	-

Bioassay records (PubChem BioAssay)
